# The source made the active and inactive calls. No cut-off for these calls is given here.
# How the values were obtained:
# [1] = molecular target: Human immunodeficiency virus type 1 reverse transcriptase (Human immunodeficiency virus 1, UniProt Q72547); experiment: Non-competitive inhibition of wild type HIV1 reverse transcriptase p66/p51 after 30 mins by liquid scintillation counting
# [2] = test system: MT4; experiment: Cytotoxicity against human MT4 cells after 4 days by MTT assay; format: cell-based; details: mt4, 96 h
# [3] = test system: Human immunodeficiency virus 1; experiment: Antiviral activity against HIV1 3B infected in human MT4 cells assessed as inhibition of virus-induced cytopathic effect after 4 days by MTT assay; format: functional, organism-based; details: Human immunodeficiency virus 1, 3B, MT4, 96 h
# Method in brief: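 HIV-1 in MT-4 cells at 1 × 10^5 cells/ml, infected at MOI 0.02 (virus stock titrated as CCID50), then plated immediately onto varying compound concentrations. After 4 days at 37 °C, viable cells counted by MTT.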
# [4] = test system: Human alphaherpesvirus 3; experiment: Antiviral activity against Varicella zoster virus; format: functional, organism-based
# Method in brief: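 VZV strain Oka and the TK− strain 07-1 were inoculated at 20 PFU onto confluent cell monolayers in the presence of varying compound concentrations. Plaque formation was recorded once complete in untreated infected controls.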
# [5] = test system: Punta Toro virus; experiment: Antiviral activity against Punta Toro virus; format: functional, organism-based
# [6] = test system: Sindbis virus; experiment: Antiviral activity against Sindbis virus; format: functional, organism-based
# [7] = test system: Mammalian orthoreovirus 1; experiment: Antiviral activity against Reovirus 1; format: functional, organism-based
# [8] = test system: Human respirovirus 3; experiment: Antiviral activity against Parainfluenza virus 3; format: functional, organism-based
# [9] = test system: Influenza B virus; experiment: Antiviral activity against influenza B virus; format: functional, organism-based
# [10] = test system: Influenza A virus; experiment: Antiviral activity against Influenza A virus H3N2; format: functional, organism-based
# [11] = test system: Influenza A virus; experiment: Antiviral activity against Influenza A virus H1N1; format: functional, organism-based
# [12] = test system: Respiratory syncytial virus; experiment: Antiviral activity against Respiratory syncytial virus; format: functional, organism-based
# [13] = test system: Coxsackievirus B4; experiment: Antiviral activity against Coxsackievirus B4; format: functional, organism-based
# [14] = test system: Vesicular stomatitis virus; experiment: Antiviral activity against Vesicular stomatitis virus; format: functional, organism-based
# [15] = test system: Vaccinia virus; experiment: Antiviral activity against Vaccinia virus; format: functional, organism-based; details: Orthopoxvirus vaccinia
# [16] = test system: Human alphaherpesvirus 2; experiment: Antiviral activity against Human herpesvirus 2; format: functional, organism-based
# Method in brief: (§1)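 Confluent HEL, Vero, HeLa or MDCK monolayers (cell type per virus not specified) were inoculated with 100 CCID50 of virus, with a range of compound concentrations. Strains were HSV-1 KOS and TK− ACV-resistant KOS, HSV-2 Lyons and G, and HCMV AD-169 and Davis. Cytopathicity or plaques were scored once complete in untreated infected controls.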
# [17] = test system: Human alphaherpesvirus 1; experiment: Antiviral activity against Human herpesvirus 1; format: functional, organism-based; method in brief: as §1
# [18] = test system: Feline coronavirus; experiment: Antiviral activity against Feline coronavirus; format: functional, organism-based
# [19] = Selectivity index, ratio of CC50 for human MT4 cells to EC50 for HIV1 3B infected in human MT4 cells; format: toxicity, cell-based; details: MT4 cells (uninfected for CC50; HIV-1 3B infected for EC50)
smiles,measurement,setting,value
Cc1ccccc1OCCn1ccc(=O)n(Cc2ccccc2)c1=O,Ki,[1],> 100 µM
same,CC50,[2],117 µM
same,EC50,[3],> 117 µM
same,Activity,[4],inactive
same,Activity,[5],inactive
same,Activity,[6],inactive
same,Activity,[7],inactive
same,Activity,[8],inactive
same,Activity,[9],inactive
same,Activity,[10],inactive
same,Activity,[11],inactive
same,Activity,[12],inactive
same,Activity,[13],inactive
same,Activity,[14],inactive
same,Activity,[15],inactive
same,Activity,[16],inactive
same,Activity,[17],inactive
same,Activity,[18],inactive
N#Cc1ccc(OCCn2ccc(=O)n(Cc3ccccc3)c2=O)cc1,Ki,[1],51 µM
same,selectivity ratio,[19],3.9
same,CC50,[2],166 µM
same,EC50,[3],43 µM
same,Activity,[4],inactive
same,Activity,[5],inactive
same,Activity,[6],inactive
same,Activity,[7],inactive
same,Activity,[8],inactive
same,Activity,[9],inactive
same,Activity,[10],inactive
same,Activity,[11],inactive
same,Activity,[12],inactive
same,Activity,[13],inactive
same,Activity,[14],inactive
same,Activity,[15],inactive
same,Activity,[16],inactive
same,Activity,[17],inactive
same,Activity,[18],inactive
CC(C)(C)c1ccc(OCCn2ccc(=O)n(Cc3ccccc3)c2=O)cc1,Ki,[1],15 µM
same,CC50,[2],63 µM
same,EC50,[3],> 63 µM
same,Activity,[4],inactive
same,Activity,[5],inactive
same,Activity,[6],inactive
same,Activity,[7],inactive
same,Activity,[8],inactive
same,Activity,[9],inactive
same,Activity,[10],inactive
same,Activity,[11],inactive
same,Activity,[12],inactive
same,Activity,[13],inactive
same,Activity,[14],inactive
same,Activity,[15],inactive
same,Activity,[16],inactive
same,Activity,[17],inactive
same,Activity,[18],inactive
Cc1ccc(OCCn2ccc(=O)n(Cc3ccccc3C)c2=O)cc1,Ki,[1],> 100 µM
same,CC50,[2],46 µM
same,EC50,[3],> 46 µM
same,Activity,[4],inactive
same,Activity,[5],inactive
same,Activity,[6],inactive
same,Activity,[7],inactive
same,Activity,[8],inactive
same,Activity,[9],inactive
same,Activity,[10],inactive
same,Activity,[11],inactive
same,Activity,[12],inactive
same,Activity,[13],inactive
same,Activity,[14],inactive
same,Activity,[15],inactive
same,Activity,[16],inactive
same,Activity,[17],inactive
same,Activity,[18],inactive
O=c1ccn(CCOc2ccc(Cl)cc2)c(=O)n1Cc1ccccc1,Ki,[1],22 µM
same,CC50,[2],36 µM
same,EC50,[3],> 36 µM
same,Activity,[4],inactive
same,Activity,[5],inactive
same,Activity,[6],inactive
same,Activity,[7],inactive
same,Activity,[8],inactive
same,Activity,[9],inactive
same,Activity,[10],inactive
same,Activity,[11],inactive
same,Activity,[12],inactive
same,Activity,[13],inactive
same,Activity,[14],inactive
same,Activity,[15],inactive
same,Activity,[16],inactive
same,Activity,[17],inactive
same,Activity,[18],inactive
Cc1ccc(OCCn2ccc(=O)n(CCc3ccccc3)c2=O)cc1,Ki,[1],6.5 µM
same,CC50,[2],129 µM
same,EC50,[3],> 129 µM
same,Activity,[4],inactive
same,Activity,[5],inactive
same,Activity,[6],inactive
same,Activity,[7],inactive
same,Activity,[8],inactive
same,Activity,[9],inactive
same,Activity,[10],inactive
same,Activity,[11],inactive
same,Activity,[12],inactive
same,Activity,[13],inactive
same,Activity,[14],inactive
same,Activity,[15],inactive
same,Activity,[16],inactive
same,Activity,[17],inactive
same,Activity,[18],inactive
Cc1ccc(OCCn2ccc(=O)n(Cc3c(C)cc(C)cc3C)c2=O)cc1,Ki,[1],> 100 µM
same,CC50,[2],133 µM
same,EC50,[3],> 133 µM
same,Activity,[4],inactive
same,Activity,[5],inactive
same,Activity,[6],inactive
same,Activity,[7],inactive
same,Activity,[8],inactive
same,Activity,[9],inactive
same,Activity,[10],inactive
same,Activity,[11],inactive
same,Activity,[12],inactive
same,Activity,[13],inactive
same,Activity,[14],inactive
same,Activity,[15],inactive
same,Activity,[16],inactive
same,Activity,[17],inactive
same,Activity,[18],inactive
O=c1ccn(CCOc2ccc3ccccc3c2)c(=O)n1Cc1ccccc1,Ki,[1],1 µM
same,CC50,[2],37 µM
same,EC50,[3],> 37 µM
same,Activity,[4],inactive
same,Activity,[5],inactive
same,Activity,[6],inactive
same,Activity,[7],inactive
same,Activity,[8],inactive
same,Activity,[9],inactive
same,Activity,[10],inactive
same,Activity,[11],inactive
same,Activity,[12],inactive
same,Activity,[13],inactive
same,Activity,[14],inactive
same,Activity,[15],inactive
same,Activity,[16],inactive
same,Activity,[17],inactive
same,Activity,[18],inactive
Cc1ccnc2c1NC(=O)c1cccnc1N2C1CC1 [NEVIRAPINE],CC50,[2],> 4 µM
same,EC50,[3],0.048 µM
Cc1ccc(OCCn2ccc(=O)n(Cc3ccccc3)c2=O)cc1C,Ki,[1],> 100 µM
same,CC50,[2],60 µM
same,EC50,[3],> 60 µM
same,Activity,[4],inactive
same,Activity,[5],inactive
same,Activity,[6],inactive
same,Activity,[7],inactive
same,Activity,[8],inactive
same,Activity,[9],inactive
same,Activity,[10],inactive
same,Activity,[11],inactive
same,Activity,[12],inactive
same,Activity,[13],inactive
same,Activity,[14],inactive
same,Activity,[15],inactive
same,Activity,[16],inactive
same,Activity,[17],inactive
same,Activity,[18],inactive
Cc1ccc(OCCn2c(=O)n(Cc3ccccc3)c(=O)c3ccccc32)cc1,Ki,[1],1 µM
same,CC50,[2],25 µM
same,EC50,[3],> 25 µM
same,Activity,[4],inactive
same,Activity,[5],inactive
same,Activity,[6],inactive
same,Activity,[7],inactive
same,Activity,[8],inactive
same,Activity,[9],inactive
same,Activity,[10],inactive
same,Activity,[11],inactive
same,Activity,[12],inactive
same,Activity,[13],inactive
same,Activity,[14],inactive
same,Activity,[15],inactive
same,Activity,[16],inactive
same,Activity,[17],inactive
same,Activity,[18],inactive
Cc1cc(C)cc(OCCn2ccc(=O)n(Cc3ccccc3)c2=O)c1,Ki,[1],> 100 µM
same,CC50,[2],46 µM
same,EC50,[3],> 46 µM
same,Activity,[4],inactive
same,Activity,[5],inactive
same,Activity,[6],inactive
same,Activity,[7],inactive
same,Activity,[8],inactive
same,Activity,[9],inactive
same,Activity,[10],inactive
same,Activity,[11],inactive
same,Activity,[12],inactive
same,Activity,[13],inactive
same,Activity,[14],inactive
same,Activity,[15],inactive
same,Activity,[16],inactive
same,Activity,[17],inactive
same,Activity,[18],inactive
Cc1ccc(OCCn2cc(C)c(=O)n(Cc3ccccc3)c2=O)cc1,Ki,[1],1 µM
same,CC50,[2],> 356 µM
same,EC50,[3],> 356 µM
same,Activity,[4],inactive
same,Activity,[5],inactive
same,Activity,[6],inactive
same,Activity,[7],inactive
same,Activity,[8],inactive
same,Activity,[9],inactive
same,Activity,[10],inactive
same,Activity,[11],inactive
same,Activity,[12],inactive
same,Activity,[13],inactive
same,Activity,[14],inactive
same,Activity,[15],inactive
same,Activity,[16],inactive
same,Activity,[17],inactive
same,Activity,[18],inactive
Cc1ccc(Cn2c(=O)ccn(CCOc3ccc(C)cc3)c2=O)cc1,Ki,[1],47 µM
same,CC50,[2],250 µM
same,EC50,[3],> 250 µM
same,Activity,[4],inactive
same,Activity,[5],inactive
same,Activity,[6],inactive
same,Activity,[7],inactive
same,Activity,[8],inactive
same,Activity,[9],inactive
same,Activity,[10],inactive
same,Activity,[11],inactive
same,Activity,[12],inactive
same,Activity,[13],inactive
same,Activity,[14],inactive
same,Activity,[15],inactive
same,Activity,[16],inactive
same,Activity,[17],inactive
same,Activity,[18],inactive

# From ChEMBL document CHEMBL2331304, “N1,N3-disubstituted uracils as nonnucleoside inhibitors of HIV-1 reverse transcriptase” (Bioorg Med Chem, 2013)
